Source: ChEMBL document CHEMBL1687732, “Prevention of death in bacterium-infected mice by a synthetic antimicrobial peptide, L5, through activation of host immunity” (2009)
Active and inactive are the calls of the source. The rule behind the calls is not given here. Non-standard residues stand in square brackets, D forms with d. Residues, ends and D or L forms follow the SMILES beside them.

Key:
Staphylococcus aureus [1] = test: Antibacterial activity against Staphylococcus aureus Smith infected in ICR mouse assessed as survival rate at 50 ug, ip treated 0.5 hrs after infection using 2 X 10^6 CFU inoculum measured on day 5 after bacterial infection; assay type: functional
Procedure, shortened: (§1)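 Five-week-old female ICR mice got peptide intraperitoneally in 500 μl Dulbecco's PBS with 2% DMSO; vehicle controls got PBS/2% DMSO. The minimum lethal bacterial dose was given intraperitoneally at set intervals: S. aureus Smith 2 × 10⁶, E. faecalis SR1004 1.7 × 10⁸, E. coli EC14 2.3 × 10⁴ CFU/mouse. Survival was scored on day 5 (4 or 8 mice/group; Fisher's exact test).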

Staphylococcus aureus [2] = test: Antibacterial activity against Staphylococcus aureus Smith infected in ICR mouse assessed as survival rate at 50 ug, ip pretreated for 1 hr before infection using 2 X 10^6 CFU inoculum measured on day 5 after bacterial infection; assay type: functional; procedure, shortened: as §1
Escherichia coli [3] = test: Antibacterial activity against Escherichia coli EC14 infected in ICR mouse assessed as survival rate at 100 ug, ip pretreated for 7 hrs before infection using 2.5 X 10^3 CFU inoculum measured on day 5; assay type: functional
Staphylococcus aureus [4] = test: Antibacterial activity against Staphylococcus aureus Smith by broth microdilution method; assay type: functional
Procedure, shortened: (§2)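 MIC was determined by broth microdilution following NCCLS recommendations.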

Staphylococcus aureus [5] = test: Antibacterial activity against Staphylococcus aureus Smith infected in ICR mouse assessed as survival rate at 25 ug, ip pretreated for 7 hrs before infection using 2 X 10^6 CFU inoculum measured on day 5 after bacterial infection; assay type: functional; procedure, shortened: as §1
Enterococcus faecalis [6] = test: Antibacterial activity against Enterococcus faecalis SR1004 by broth microdilution method; assay type: functional; procedure, shortened: as §2
Escherichia coli [7] = test: Antibacterial activity against Escherichia coli EC14 infected in ICR mouse assessed as survival rate at 100 ug, ip pretreated for 7 hrs before infection using 2.5 X 10^4 CFU inoculum measured on day 5; assay type: functional
Staphylococcus aureus [8] = test: Antibacterial activity against Staphylococcus aureus Smith infected in ICR mouse assessed as survival rate at 50 ug, ip pretreated for 7 hrs before infection using 2 X 10^6 CFU inoculum measured on day 5 after bacterial infection; assay type: functional; procedure, shortened: as §1
Staphylococcus aureus [9] = test: Antibacterial activity against Staphylococcus aureus Smith infected in ICR mouse assessed as survival rate at 50 ug, ip pretreated for 3 hrs before infection using 2 X 10^6 CFU inoculum measured on day 5 after bacterial infection; assay type: functional; procedure, shortened: as §1
Staphylococcus aureus [10] = test: Antibacterial activity against Staphylococcus aureus Smith infected in ICR mouse assessed as survival rate at 100 ug, ip pretreated for 7 hrs before infection using 2 X 10^6 CFU inoculum measured on day 5 after bacterial infection; assay type: functional; procedure, shortened: as §1
Staphylococcus aureus [11] = test: Antibacterial activity against Staphylococcus aureus Smith infected in ICR mouse assessed as survival rate at 3.13 ug, ip pretreated for 7 hrs before infection using 2 X 10^6 CFU inoculum measured on day 5 after bacterial infection; assay type: functional; procedure, shortened: as §1
Staphylococcus aureus [12] = test: Antibacterial activity against Staphylococcus aureus Smith infected in ICR mouse assessed as survival rate at 50 ug, ip treated at the time of infection using 2 X 10^6 CFU inoculum measured on day 5 after bacterial infection; assay type: functional; procedure, shortened: as §1
Enterococcus faecalis [13] = test: Antibacterial activity against Enterococcus faecalis SR1004 infected in ICR mouse assessed as survival rate at 100 ug, ip pretreated for 7 hrs before infection using 1.7 X 10^8 inoculum measured on day 5 after bacterial infection; assay type: functional; procedure, shortened: as §1
Escherichia coli [14] = test: Antibacterial activity against Escherichia coli EC14 infected in ICR mouse assessed as survival rate at 100 ug, ip pretreated for 7 hrs before infection using 2.3 X 10^4 CFU inoculum measured on day 5 after bacterial infection; assay type: functional; procedure, shortened: as §1
Staphylococcus aureus [15] = test: Antibacterial activity against Staphylococcus aureus Smith infected in ICR mouse assessed as survival rate at 100 ug, ip pretreated for 7 hrs before infection using 3 X 10^7 CFU inoculum measured on day 5; assay type: functional
Staphylococcus aureus [16] = test: Antibacterial activity against Staphylococcus aureus Smith infected in ICR mouse assessed as survival rate at 50 ug, ip pretreated for 24 hrs before infection using 2 X 10^6 CFU inoculum measured on day 5 after bacterial infection; assay type: functional; procedure, shortened: as §1
Escherichia coli [17] = test: Antibacterial activity against Escherichia coli EC14 by broth microdilution method; assay type: functional; procedure, shortened: as §2
Staphylococcus aureus [18] = test: Antibacterial activity against Staphylococcus aureus Smith infected in ICR mouse assessed as survival rate at 12.5 ug, ip pretreated for 7 hrs before infection using 2 X 10^6 CFU inoculum measured on day 5 after bacterial infection; assay type: functional; procedure, shortened: as §1
Staphylococcus aureus [19] = test: Antibacterial activity against Staphylococcus aureus Smith infected in ICR mouse assessed as survival rate at 100 ug, ip pretreated for 7 hrs before infection using 3 X 10^6 CFU inoculum measured on day 5; assay type: functional
Mus musculus [20] = test: Induction of ROS generation in intraperitoneally dosed ICR mouse abdominal cavity neutrophils after 7 hrs by lucigenin-dependent chemiluminescence method; assay type: functional, organism-based
Procedure, shortened: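 Peptide was injected intraperitoneally. After 7 h, peritoneal cells were collected by lavage with 5 ml cold saline, washed, and suspended at 2 × 10⁵ cells/ml in HEPES-buffered Hank's solution, pH 7.4. After 5 min at 37°C, lucigenin was added to 0.1 mM final. Chemiluminescence was read at 37°C in relative light units. The experiment was repeated and representative data shown.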

Mus musculus [21] = test: Induction of neutrophil recruitment in intraperitoneally dosed ICR mouse abdominal cavity assessed as accumulation of neutrophils after 7 hrs using hematoxylin and eosin staining by microscopy; assay type: functional, organism-based
Procedure, shortened: (§3)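 Peptide was injected intraperitoneally. After 7 h, the peritoneal cavity was lavaged with 5 ml cold sterile saline. Cells were washed, resuspended at 1 × 10⁶/ml in heat-inactivated FCS, cytocentrifuged, and stained with Diff-Quick. Total cells and neutrophils were counted by microscopy, and neutrophil percentage was averaged over five fields ± SD. Comparison used an unpaired t test after arcsine transformation.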

Staphylococcus aureus [22] = test: Antibacterial activity against Staphylococcus aureus Cowan I infected in intraperitoneally dosed ICR mouse assessed as bacterial kill in abdomen pretreated for 7 hrs before infection using 4 X 10^5 CFU inoculum; assay type: functional
Procedure, shortened: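 Peptide solution (500 μl) was injected ip. After 7 h, S. aureus Cowan I (4 × 10⁵ CFU/mouse) was introduced into the abdominal cavity for 15 min. The peritoneum was lavaged with 5 ml cold sterile saline, serially diluted in PBS and plated on LB agar for 18 h. Colonies were counted against saline-control mice (unpaired Student's t test).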

[23] = test system: Peritoneal macrophage cell; test: Induction of Mig/CXCL9 mRNA expression in TGC-elicited ICR mouse peritoneal macrophage at 25 ug/ml after 2.5 to 5 hrs by RT-PCR; assay type: functional, cell-based
Procedure, shortened: (§4)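 Mouse peritoneal macrophages were elicited with 3 ml of 3% thioglycolate medium given intraperitoneally and collected 4 days later by lavage with cold PBS. Cells were seeded at 1 × 10⁶/ml in RPMI-1640 with 10% heat-inactivated FCS and allowed to adhere for 2 h at 37°C; nonadherent cells were then rinsed off. Cells were exposed to peptide at 25 μg/ml for 2.5, 5 or 7.5 h, with LPS at 100 ng/ml for 24 h as positive control. RT-PCR used 400 ng total RNA and 25–35 cycles, with ethidium bromide agarose gels and G3PDH primers; n = 3.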

[24] = test system: Peritoneal macrophage cell; test: Induction of Mig/CXCL9 mRNA expression in TGC-elicited ICR mouse peritoneal macrophage at 25 ug/ml after 7.5 hrs by RT-PCR; assay type: functional, cell-based; procedure, shortened: as §4
Mus musculus [25] = species: Mus musculus; test: Induction of Mig/CXCL9 mRNA expression in TGC-elicited ICR mouse peritoneal macrophage at 25 ug/ml after 5 hrs by RT-PCR; assay type: functional; procedure, shortened: as §4
Mus musculus [26] = test: Induction of neutrophil recruitment in intraperitoneally dosed ICR mouse abdominal cavity assessed as neutrophil level after 7 hrs using hematoxylin and eosin staining by microscopy; assay type: functional; procedure, shortened: as §3

CC(C)C[C@@H](NC(=O)[C@H](N)CCCCN)C(=O)N[C@H](CCCCN)C(=O)N[C@H](CC(C)C)C(=O)N[C@H](CC(C)C)C(=O)N[C@H](CC(C)C)C(=O)N[C@H](CC(C)C)C(=O)N[C@H](CC(C)C)C(=O)N[C@H](CCCCN)C(=O)N[C@H](CC(C)C)C(=O)N[C@H](CCCCN)C(N)=O (H-[dK][dL][dK][dL][dL][dL][dL][dL][dK][dL][dK]-NH2)
Survival (Staphylococcus aureus [1]): 0%
Survival (Staphylococcus aureus [2]): 25%
Activity (Escherichia coli [3]): 100%
MIC (Staphylococcus aureus [4]): > 625 µg/mL
Survival (Staphylococcus aureus [5]): 75%
MIC (Enterococcus faecalis [6]): > 625 µg/mL
Activity (Escherichia coli [7]): 100%
Survival (Staphylococcus aureus [8]): 87.5%
Survival (Staphylococcus aureus [9]): 62.5%
Survival (Staphylococcus aureus [10]): 100%
Survival (Staphylococcus aureus [11]): 0%
Survival (Staphylococcus aureus [12]): 0%
Survival (Enterococcus faecalis [13]): 100%
Survival (Escherichia coli [14]): 75%
Activity (Staphylococcus aureus [15]): 25%
Survival (Staphylococcus aureus [16]): 0%
MIC (Escherichia coli [17]): > 625 µg/mL
Survival (Staphylococcus aureus [18]): 0%
Activity (Staphylococcus aureus [19]): 50%

H-KLKLLLKLK-NH2
Survival (Staphylococcus aureus [10]): 0%
Activity (Mus musculus [20]): inactive

H-KLKLLLLLKLK-NH2
Activity (Mus musculus [21]): Active
Activity (Staphylococcus aureus [22]): 75%
Activity [23]: Active
MIC (Staphylococcus aureus [4]): > 625 µg/mL
MIC (Enterococcus faecalis [6]): > 625 µg/mL
Activity [24]: inactive
Survival (Staphylococcus aureus [10]): 75%
Activity (Mus musculus [25]): Active
Survival (Enterococcus faecalis [13]): 75%
Activity (Mus musculus [26]): 40%
Survival (Escherichia coli [14]): 25%
MIC (Escherichia coli [17]): > 625 µg/mL
Activity (Mus musculus [20]): Active
